In ChEMBL document CHEMBL1125789, “Synthesis and selective class III antiarrhythmic activity of novel N-heteroaralkyl-substituted 1-(aryloxy)-2-propanolamine and related propylamine derivatives” (J Med Chem, 1991):

Organism: Canis familiaris
Assay: Maximum rate of rise of the upstroke of transmembrane potential, in canine Purkinje Fibers at a concentration of 1.0 uM at 1000 ms (simulating normal heart rate)
Type: functional
Parameters: unit not given here
Details: Canis lupus familiaris, Purkinje fiber
Summary of the method: (§1)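 Isolated canine Purkinje fiber bundles were driven by square-wave pulses 2.0 ms long at 2× threshold and equilibrated ≥1 h to steady state. Each concentration was superfused 45–60 min before recording, and action potentials were sampled at 4–6 sites per fiber in control and after drug, giving Vmax and APD to −60 mV.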

SMILES | Vmax
CN(Cc1ccc2cc(F)ccc2n1)CC(O)COc1ccc(NS(C)(=O)=O)cc1 (stereo not drawn) | 5
CN(Cc1ccc2cc(NS(C)(=O)=O)ccc2n1)CC(O)COc1ccc(NS(C)(=O)=O)cc1 (stereo not drawn) | -10
CN(Cc1ccc2ccccc2n1)C[C@@H](O)COc1ccc(NS(C)(=O)=O)cc1 | 6
CN(Cc1ccc2ccccc2n1)C[C@H](O)COc1ccc(NS(C)(=O)=O)cc1 | 0

System: Canis familiaris
Assay: Ventricular conduction time by the compound in open chest anesthetized dog, after iv administration at a dose of 5.0 mg/kg.
Type: functional, Canis lupus familiaris, Heart
Parameters: unit not given here
Details: not given
Summary of the method: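 Mongrel dogs were anesthetized with sodium pentobarbital (30 mg/kg iv, then 5 mg/kg per h), the chest opened, and the heart paced at BCL 300 ms. Compound was given iv or intraduodenally. Ventricular conduction time was taken as the interval between electrograms at the proximal and distal sites of the recording electrode array. 2-5 dogs per dose.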

SMILES | VCT
CN(CCCOc1ccc(NS(C)(=O)=O)cc1)Cc1ccc2ccccc2n1 | 1
O=[N+]([O-])c1ccc(OCC(O)CN2CCN(c3ccccn3)CC2)cc1 (stereo not drawn) | -7

System: Canis familiaris
Assay: Mean arterial pressure by the compound in open chest anesthetized dog, after iv administration at a dose of 5.0 mg/kg.
Type: functional, Canis lupus familiaris, Artery
Parameters: unit not given here
Details: not given
Summary of the method: (§2)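 Hemodynamics (heart rate, mean arterial pressure) recorded in pentobarbital-anesthetized (30 mg/kg iv, 5 mg/kg per h maintenance) open-chest mongrel dogs during the refractoriness study at BCL 300 ms. Readings were taken before and after iv or intraduodenal compound and expressed as change from control.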

SMILES | MBP
CN(CCCOc1ccc(NS(C)(=O)=O)cc1)Cc1ccc2ccccc2n1 | -11
O=[N+]([O-])c1ccc(OCC(O)CN2CCN(c3ccccn3)CC2)cc1 (stereo not drawn) | -33

Organism: Canis familiaris
Assay: Maximum rate of rise of the upstroke of transmembrane potential, in canine Purkinje Fibers at a concentration of 1.0 uM at 300 ms (simulating tachycardia)
Type: functional
Parameters: unit not given here
Details: Canis lupus familiaris, Purkinje fiber
Summary of the method: as §1

SMILES | Vmax
CN(Cc1ccc2cc(F)ccc2n1)CC(O)COc1ccc(NS(C)(=O)=O)cc1 (stereo not drawn) | 4
CN(Cc1ccc2cc(NS(C)(=O)=O)ccc2n1)CC(O)COc1ccc(NS(C)(=O)=O)cc1 (stereo not drawn) | -4
CN(Cc1ccc2ccccc2n1)C[C@@H](O)COc1ccc(NS(C)(=O)=O)cc1 | -9
CN(Cc1ccc2ccccc2n1)C[C@H](O)COc1ccc(NS(C)(=O)=O)cc1 | -3

Organism: Canis familiaris
Assay: repolarization to reach -60mV, in canine Purkinje Fibers at a concentration of 3.0 uM at 1000 ms (simulating normal heart rate)
Type: functional, Canis lupus familiaris, Purkinje fiber
Details: not given
Summary of the method: (§3)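 Purkinje fiber bundles were stimulated with square-wave current pulses of 2.0 ms at twice threshold and equilibrated for at least 1 h, or until action potential parameters were steady. Each concentration was superfused for 45-60 min to reach steady state. Action potentials were recorded at four to six sites per fiber, under control and after drug.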

SMILES | APD [%]
CN(Cc1ccc2cc(F)ccc2n1)CC(O)COc1ccc(NS(C)(=O)=O)cc1 (stereo not drawn) | 55
CN(CCCOc1ccc(NS(C)(=O)=O)cc1)Cc1ccc2ccccc2n1 | 45
CN(Cc1ccc2cc(NS(C)(=O)=O)ccc2n1)CC(O)COc1ccc(NS(C)(=O)=O)cc1 (stereo not drawn) | 66
CN(Cc1ccc2ccccc2n1)C[C@@H](O)COc1ccc(NS(C)(=O)=O)cc1 | 70
O=[N+]([O-])c1ccc(OCC(O)CN2CCN(c3ccccn3)CC2)cc1 (stereo not drawn) | 29
CN(Cc1ccc2ccccc2n1)C[C@H](O)COc1ccc(NS(C)(=O)=O)cc1 | 54

Organism: Canis familiaris
Assay: Repolarization to reach -60mV, in canine Purkinje Fibers at a concentration of 1.0 uM at 300 ms (simulating tachycardia)
Type: functional, Canis lupus familiaris, Purkinje fiber
Details: not given
Summary of the method: as §1

SMILES | APD [%]
CN(Cc1ccc2cc(F)ccc2n1)CC(O)COc1ccc(NS(C)(=O)=O)cc1 (stereo not drawn) | 19
CN(Cc1ccc2cc(NS(C)(=O)=O)ccc2n1)CC(O)COc1ccc(NS(C)(=O)=O)cc1 (stereo not drawn) | 17
CN(Cc1ccc2ccccc2n1)C[C@@H](O)COc1ccc(NS(C)(=O)=O)cc1 | 22
CN(Cc1ccc2ccccc2n1)C[C@H](O)COc1ccc(NS(C)(=O)=O)cc1 | 14

Organism: Canis familiaris
Assay: Repolarization to reach -60mV, in canine Purkinje Fibers at a concentration of 3.0 uM at 300 ms (simulating tachycardia)
Type: functional, Canis lupus familiaris, Purkinje fiber
Details: not given
Summary of the method: as §1

SMILES | APD [%]
CN(Cc1ccc2cc(F)ccc2n1)CC(O)COc1ccc(NS(C)(=O)=O)cc1 (stereo not drawn) | 22
CN(CCCOc1ccc(NS(C)(=O)=O)cc1)Cc1ccc2ccccc2n1 | 22
CN(Cc1ccc2cc(NS(C)(=O)=O)ccc2n1)CC(O)COc1ccc(NS(C)(=O)=O)cc1 (stereo not drawn) | 18
CN(Cc1ccc2ccccc2n1)C[C@@H](O)COc1ccc(NS(C)(=O)=O)cc1 | 27
O=[N+]([O-])c1ccc(OCC(O)CN2CCN(c3ccccn3)CC2)cc1 (stereo not drawn) | 15
CN(Cc1ccc2ccccc2n1)C[C@H](O)COc1ccc(NS(C)(=O)=O)cc1 | 27

Organism: Canis familiaris
Assay: Repolarization to reach -60mV, in canine Purkinje Fibers at a concentration of 0.3 uM at 300 ms (simulating tachycardia)
Type: functional, Canis lupus familiaris, Purkinje fiber
Details: not given
Summary of the method: as §1

SMILES | APD [%]
CN(Cc1ccc2cc(F)ccc2n1)CC(O)COc1ccc(NS(C)(=O)=O)cc1 (stereo not drawn) | 12
CN(Cc1ccc2cc(NS(C)(=O)=O)ccc2n1)CC(O)COc1ccc(NS(C)(=O)=O)cc1 (stereo not drawn) | 13
CN(Cc1ccc2ccccc2n1)C[C@@H](O)COc1ccc(NS(C)(=O)=O)cc1 | 12
CN(Cc1ccc2ccccc2n1)C[C@H](O)COc1ccc(NS(C)(=O)=O)cc1 | 13

System: Canis familiaris
Assay: Atrial effective refractory period by the compound in open chest anesthetized dog, after iv administration at a dose of 5.0 mg/kg.
Type: functional, Canis lupus familiaris, Cardiac atrium
Parameters: unit not given here
Details: not given
Summary of the method: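 Open-chest mongrel dogs under sodium pentobarbital anesthesia (30 mg/kg iv plus 5 mg/kg per h), paced at basic cycle length 300 ms. Atrial effective refractory period was determined by electrical stimulation before and after iv or intraduodenal compound and reported as change from control.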

SMILES | AERP
CN(CCCOc1ccc(NS(C)(=O)=O)cc1)Cc1ccc2ccccc2n1 | 52
O=[N+]([O-])c1ccc(OCC(O)CN2CCN(c3ccccn3)CC2)cc1 (stereo not drawn) | 69

System: Canis familiaris
Assay: Atrial conduction time by the compound in open chest anesthetized dog, after iv administration at a dose of 5.0 mg/kg.
Type: functional, Canis lupus familiaris, Cardiac atrium
Parameters: unit not given here
Details: not given
Summary of the method: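 Mongrel dogs anesthetized with sodium pentobarbital (30 mg/kg iv, then 5 mg/kg per h), chest opened, paced at BCL 300 ms. Atrial conduction time was taken as the interval between electrograms recorded at the proximal and distal sites of the atrial recording electrode array, before and after iv or intraduodenal dosing. Values are changes from control.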

SMILES | ACT
CN(CCCOc1ccc(NS(C)(=O)=O)cc1)Cc1ccc2ccccc2n1 | -6
O=[N+]([O-])c1ccc(OCC(O)CN2CCN(c3ccccn3)CC2)cc1 (stereo not drawn) | 16

System: Canis familiaris
Assay: Ventricular effective refractory period by the compound in open chest anesthetized dog, after iv administration at a dose of 5.0 mg/kg.
Type: functional, Canis lupus familiaris, Heart
Parameters: unit not given here
Details: not given

SMILES | VERP
CN(CCCOc1ccc(NS(C)(=O)=O)cc1)Cc1ccc2ccccc2n1 | 30
O=[N+]([O-])c1ccc(OCC(O)CN2CCN(c3ccccn3)CC2)cc1 (stereo not drawn) | 25

Organism: Canis familiaris
Assay: repolarization to reach -60mV, in canine Purkinje Fibers at a concentration of 0.3 uM at 1000 ms (simulating normal heart rate)
Type: functional, Canis lupus familiaris, Purkinje fiber
Details: not given
Summary of the method: as §3

SMILES | APD [%]
CN(Cc1ccc2cc(F)ccc2n1)CC(O)COc1ccc(NS(C)(=O)=O)cc1 (stereo not drawn) | 31
CN(Cc1ccc2cc(NS(C)(=O)=O)ccc2n1)CC(O)COc1ccc(NS(C)(=O)=O)cc1 (stereo not drawn) | 42
CN(Cc1ccc2ccccc2n1)C[C@@H](O)COc1ccc(NS(C)(=O)=O)cc1 | 25
CN(Cc1ccc2ccccc2n1)C[C@H](O)COc1ccc(NS(C)(=O)=O)cc1 | 22

Organism: Canis familiaris
Assay: Maximum rate of rise of the upstroke of transmembrane potential, in canine Purkinje Fibers at a concentration of 3.0 uM at 300 ms (simulating tachycardia)
Type: functional
Parameters: unit not given here
Details: Canis lupus familiaris, Purkinje fiber
Summary of the method: as §1

SMILES | Vmax
CN(Cc1ccc2cc(F)ccc2n1)CC(O)COc1ccc(NS(C)(=O)=O)cc1 (stereo not drawn) | 8
CN(CCCOc1ccc(NS(C)(=O)=O)cc1)Cc1ccc2ccccc2n1 | 3
CN(Cc1ccc2cc(NS(C)(=O)=O)ccc2n1)CC(O)COc1ccc(NS(C)(=O)=O)cc1 (stereo not drawn) | -1
CN(Cc1ccc2ccccc2n1)C[C@@H](O)COc1ccc(NS(C)(=O)=O)cc1 | -1
O=[N+]([O-])c1ccc(OCC(O)CN2CCN(c3ccccn3)CC2)cc1 (stereo not drawn) | -19
CN(Cc1ccc2ccccc2n1)C[C@H](O)COc1ccc(NS(C)(=O)=O)cc1 | 0

Organism: Canis familiaris
Assay: Maximum rate of rise of the upstroke of transmembrane potential, in canine Purkinje Fibers at a concentration of 3.0 uM at 1000 ms (simulating normal heart rate)
Type: functional
Parameters: unit not given here
Details: Canis lupus familiaris, Purkinje fiber
Summary of the method: as §1

SMILES | Vmax
CN(Cc1ccc2cc(F)ccc2n1)CC(O)COc1ccc(NS(C)(=O)=O)cc1 (stereo not drawn) | 11
CN(CCCOc1ccc(NS(C)(=O)=O)cc1)Cc1ccc2ccccc2n1 | 5
CN(Cc1ccc2cc(NS(C)(=O)=O)ccc2n1)CC(O)COc1ccc(NS(C)(=O)=O)cc1 (stereo not drawn) | -6
CN(Cc1ccc2ccccc2n1)C[C@@H](O)COc1ccc(NS(C)(=O)=O)cc1 | 4
O=[N+]([O-])c1ccc(OCC(O)CN2CCN(c3ccccn3)CC2)cc1 (stereo not drawn) | 8
CN(Cc1ccc2ccccc2n1)C[C@H](O)COc1ccc(NS(C)(=O)=O)cc1 | -5

Organism: Canis familiaris
Assay: Maximum rate of rise of the upstroke of transmembrane potential, in canine Purkinje Fibers at a concentration of 0.3 uM at 300 ms (simulating tachycardia)
Type: functional
Parameters: unit not given here
Details: Canis lupus familiaris, Purkinje fiber
Summary of the method: as §1

SMILES | Vmax
CN(Cc1ccc2cc(F)ccc2n1)CC(O)COc1ccc(NS(C)(=O)=O)cc1 (stereo not drawn) | 3
CN(Cc1ccc2cc(NS(C)(=O)=O)ccc2n1)CC(O)COc1ccc(NS(C)(=O)=O)cc1 (stereo not drawn) | -2
CN(Cc1ccc2ccccc2n1)C[C@@H](O)COc1ccc(NS(C)(=O)=O)cc1 | -4
CN(Cc1ccc2ccccc2n1)C[C@H](O)COc1ccc(NS(C)(=O)=O)cc1 | -4

System: Canis familiaris
Assay: Heart beat by the compound in open chest anesthetized dog, after iv administration at a dose of 5.0 mg/kg.
Type: functional, Canis lupus familiaris
Parameters: unit not given here
Details: not given
Summary of the method: as §2

SMILES | HR
CN(CCCOc1ccc(NS(C)(=O)=O)cc1)Cc1ccc2ccccc2n1 | -23
O=[N+]([O-])c1ccc(OCC(O)CN2CCN(c3ccccn3)CC2)cc1 (stereo not drawn) | -33

Organism: Canis familiaris
Assay: repolarization to reach -60mV, in canine Purkinje Fibers at a concentration of 1.0 uM at 1000 ms (simulating normal heart rate)
Type: functional, Canis lupus familiaris, Purkinje fiber
Details: not given
Summary of the method: as §3

SMILES | APD [%]
CN(Cc1ccc2cc(F)ccc2n1)CC(O)COc1ccc(NS(C)(=O)=O)cc1 (stereo not drawn) | 50
CN(Cc1ccc2cc(NS(C)(=O)=O)ccc2n1)CC(O)COc1ccc(NS(C)(=O)=O)cc1 (stereo not drawn) | 55
CN(Cc1ccc2ccccc2n1)C[C@@H](O)COc1ccc(NS(C)(=O)=O)cc1 | 48
CN(Cc1ccc2ccccc2n1)C[C@H](O)COc1ccc(NS(C)(=O)=O)cc1 | 40

Organism: Canis familiaris
Assay: Maximum rate of rise of the upstroke of transmembrane potential, in canine Purkinje Fibers at a concentration of 0.3 uM at 1000 ms (simulating normal heart rate)
Type: functional
Parameters: unit not given here
Details: Canis lupus familiaris, Purkinje fiber
Summary of the method: as §1

SMILES | Vmax
CN(Cc1ccc2cc(F)ccc2n1)CC(O)COc1ccc(NS(C)(=O)=O)cc1 (stereo not drawn) | 3
CN(Cc1ccc2cc(NS(C)(=O)=O)ccc2n1)CC(O)COc1ccc(NS(C)(=O)=O)cc1 (stereo not drawn) | -12
CN(Cc1ccc2ccccc2n1)C[C@@H](O)COc1ccc(NS(C)(=O)=O)cc1 | 9
CN(Cc1ccc2ccccc2n1)C[C@H](O)COc1ccc(NS(C)(=O)=O)cc1 | 9
